According to PubChem BioAssay:
The source made the active and inactive calls.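 Rule for the calls: active = GFP response above 150% of the DMSO control; inconclusive = fewer than 70 events counted in any yeast strain; inactive = the rest.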

Assay: LAP4-GFP expression modulators in yeast, confirmation, cell-based, cherry picks, flow cytometry, mother/daughter gates (AID 2271);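 note: ratio of sample to DMSO plate mean so 100% equals DMSO level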
Details: S. cerevisiae LAP4-GFP strain, 3 h, at 10 µM, active compounds read high, 100 means same as DMSO control
How it was run: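 Material: Alexa 633-stained baker's yeast GFP-fusion strain; Compound dosing: single test-compound dose, 10 µM final; Incubation: 30 °C, 3 h compound incubation, rotating; Detection: HT flow cytometry, GFP fluorescence channel; Control set: positive rapamycin (400 ng/mL), negative DMSO.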

GFP response relative to DMSO, active:
O=[N+]([O-])c1cc(CN2CCN(c3cccc(C(F)(F)F)c3)CC2)c2cccnc2c1O 234%
O=C(c1ccc([N+](=O)[O-])o1)N1CCN(c2nc3c(F)cc(F)cc3s2)CC1 250%
N#C/C(=C\c1ccccn1)c1nc2ccccc2s1 584%
O=C(CCc1ccccc1)NNC(=S)NC(=O)c1ccccc1 186%

GFP response relative to DMSO, inactive:
C=CCNC(=S)N/N=C(\C)c1cccc(OC)c1 98.8%
COc1ccccc1/C=C/C=N/NC(=O)c1cccs1 99.8%
O=C(Oc1ccnc2cc(Cl)ccc12)N1CCCCCC1 114%
Cc1nn(Cc2ccccc2Cl)c(C)c1C(=O)NCc1ccco1 97.7%
Cc1ccc(NC(=O)c2ccc([N+](=O)[O-])o2)cc1C 128%
O=C(N/N=C/c1ccc(-c2ccc(Br)cc2)o1)c1ccc2c(c1)OCO2 99.5%
Cc1n[nH]c(C)c1N1C(=O)c2cccc3cc(Br)cc(c23)C1=O 99.5%
CC(C)(C)NC(=O)c1ccccc1-c1nc(-c2ccccc2Cl)no1 99.5%
CCn1c(=O)c(C(=O)NCCc2ccccc2)c(O)c2ccccc21 95.3%
O=C(O)Cn1cc(/C=C/[N+](=O)[O-])c2ccccc21 102%
O=[N+]([O-])c1cc(C(F)(F)F)ccc1Sc1ccc2ccccc2n1 115%
Cc1ccc(NC(=S)c2nc3ccccc3[nH]2)cc1 125%
CCOc1ccc(C(C)=O)cc1N1C(=O)C2C3C=CC(O3)C2C1=O (centres undefined) 136%
O=C(CSc1nnc(-c2ccccn2)n1Cc1ccccc1)N1CCOCC1 105%
Cc1cc(N2CCOCC2)n2nc(C)c(-c3ccccc3)c2n1 98.2%
CCN(CC)CCN(C(=O)c1ccc2c(c1)CCCC2)c1nc2cc(OC)c(OC)cc2s1 98.8%
COc1ccc(-c2ccc(CCC(=O)O)o2)cc1 126%
COc1ccc(N2C(=O)C(Cl)=C(Nc3c(C)n(C)n(-c4ccccc4)c3=O)C2=O)cc1 100%
Cn1ncc(N2CCN(S(=O)(=O)c3ccc(Br)cc3)CC2)c(Cl)c1=O 96.7%
Cc1ccc(C(=O)OCC(=O)Nc2ccccc2Sc2ccccc2)cc1C 96.1%
